Activity calls are given as the source filed them.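 The calls were made as follows: active = rising caspase curve whose AC50 is at most ten times the top dose tested; inconclusive = flat fit between 30 and 70%, or a poor fit; inactive = the rest.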
tested on: not listed separately; assay: apoptosis induction in WT mouse fibroblasts – cell-based, wild-type MEF, Caspase-Glo luminescence, dry powder, counter-screen for A1 (Bcl2-A1) inhibitor project, dose response (AID 488902); conditions: wild-type MEF caspase activation, Caspase-Glo luminescence, 3 h; at 135 µM (top of the series)
How it was run: (§1)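 test system = wild-type mouse embryonic fibroblasts, unprimed by A1-BIM, not A1-dependent | input = 2500 cells per well | doses = dose-response series from dry powder, 100 nL pinned per well | times = 3 h compound treatment at 37 °C, 1 h reagent step | technique = luminescence with CaspaseGlo reagent, 1:1 dilution in 50 mM HEPES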

Row | Compound | caspase activation
1 | CC(=O)N[C@H]1[C@H](O[C@H]2CC[C@@]3(C)C(CC[C@]4(C)C3CC=C3[C@@H]5CC(C)(C)CC[C@]5(C(=O)OC5OCC(O)C(O)C5O)C(O)C[C@]34C)C2(C)C)O[C@H](COC2OCC(O)C(OC3OCC(O)C(O)C3O)C2O)[C@@H](O[C@@H]2O[C@@H](C)[C@H](O)[C@@H](O)[C@H]2O[C@@H]2O[C@@H](C)[C@H](O)[C@@H](O)[C@H]2O)[C@@H]1O (stereo not given in full) | -0.32% (inactive)

same assay, conditions: wild-type MEF caspase activation, Caspase-Glo luminescence, 3 h; at 150 µM (top of the series)

Row | Compound | caspase activation
2 | CC(=O)OC(C)(C)/C=C/C(=O)[C@](C)(O)C1[C@H](O)C[C@@]2(C)C3CC=C4C(C[C@H](O)C(=O)C4(C)C)[C@]3(C)C(=O)C[C@]12C (stereo not given in full) | 0.64% (inactive)
3 | Cn1c(=NC(=O)CCl)sc2ccccc21 | 0.0802% (inactive)
4 | Nc1nc(F)nc2c1ncn2[C@@H]1O[C@H](CO)[C@@H](O)[C@H]1O | -0.43% (inactive)
5 | Cc1cccc(CS(=O)(=O)c2ncc(Cl)c(C(=O)Nc3nnc(C(C)C)s3)n2)c1 | -1.13% (inactive)
6 | CCSc1nnc(NC(=O)c2nc(S(=O)(=O)Cc3ccc(F)cc3)ncc2Cl)s1 | -2.01% (inactive)
7 | C=C1[C@@H](C)[C@H]2[C@H](Cc3ccccc3)NC(=O)[C@]23[C@H](OC(C)=O)/C=C/[C@](C)(O)C(=O)[C@@H](C)C/C=C/[C@H]3[C@@H]1O | -0.119% (inactive)
8 | Cc1ccc(CS(=O)(=O)c2ncc(Cl)c(C(=O)Nc3nnc(C(C)C)s3)n2)cc1 | -1.41% (inactive)
9 | C=C1[C@@H](C)[C@H]2[C@H](Cc3ccccc3)NC(=O)[C@]23OC(=O)/C=C\[C@H](O)CCC[C@@H](C)C/C=C/[C@H]3[C@@H]1O | 0.465% (inactive)
10 | O=C(CCl)N=c1sccn1Cc1ccccc1Cl | 0.637% (inactive)
11 | CCOC(=O)CSC1=N/C(=C/c2ccc(-n3cncn3)cc2)C(=O)N1C(C)=O | 2.7% (inactive)
12 | Cc1c(CCOC(=O)c2ccc(N3CCOCC3)c([N+](=O)[O-])c2)sc[n+]1CC#N | 0.157% (inactive)
13 | COc1cc(/C=C(/C#N)c2nc3ccccc3[nH]2)ccc1OCC(=O)Nc1ccccc1C(C)C | 0.773% (inactive)
14 | O=C(Oc1cccc(/C=N/Nc2nc(Nc3ccccc3)nc(N3CCOCC3)n2)c1)c1ccco1 | 0.0158% (inactive)
15 | CCc1nnc(NC(=O)c2nc(S(=O)(=O)Cc3ccccc3)ncc2Cl)s1 | -0.316% (inactive)
16 | CC(C)(C)n1nc(-c2ccc(Cl)cc2)c2c(N)ncnc21 | 2.53% (inactive)
17 | C/C1=C/C(=O)O[C@@H]2C[C@@H](CC[C@H](C)/C=C\CC1)O[C@@](O)(C1CSC(=O)N1)C2 (stereo not given in full) | 0.912% (inactive)
18 | COc1cccc(C(=O)C(C#N)=C(SC)SC)c1 | -1.91% (inactive)
19 | Cc1ccc(Sc2c([N+](=O)[O-])c(=O)n(C)c3ccccc23)cc1 | 1.56% (inactive)
20 | Cc1c(C=O)c(C=O)c(C)n1Cc1ccccc1 | 1.13% (inactive)

tested on: wild-type MEF caspase activation, Caspase-Glo luminescence, 3 h; assay: as above; conditions: not given
How it was run: as §1

Row | Compound | AC50
21 | Cc1cc(C(=O)CCl)c(C)n1CCc1ccc(Cl)cc1 | 16.3 µM
22 | COc1cc(CN2CCN(c3cc(C)ccc3C)CC2)ccc1O | > 150 µM (inactive)
23 | CCc1cc2c(=O)c(-c3cnn(-c4ccccc4)c3)c(C)oc2cc1OCC(=O)Nc1cccc(C)c1 | 2.93 µM
24 | Cc1cccc(NC(=O)/C(C#N)=C/c2cn(CC(=O)NCc3ccco3)c3ccccc23)c1 | 4.34 µM
25 | COc1ccc(N(C(=O)CCl)C(C(=O)NCCc2ccccc2)c2cccs2)cc1Cl (stereo not given) | 15.5 µM
